# Assay outcomes from PubChem BioAssay.
# Most compounds without a hit are left out; they make up all but 2.7% or so of the library.
# PAFAH1B3 FP inh: PAFAH1B3 enzyme inhibitors, primary screen, biochemical, fluorescence polarization, human | AID 492972, 2010 | recombinant PAFAH1B3, FP-rhodamine probe | inhibition, % at 3.39 µM | 0.28% of 340,000 active;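 active means inhibition above the screen-wide average of all tested compounds plus 3 SD, cut at about 25% in these data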;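 further: 0% = enzyme with DMSO only and 100% = wells lacking PAFAH1B3 protein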
# ASAP1 GAP inh: inhibitors of human ASAP1 ArfGAP activity, primary screen, biochemical, fluorescence polarization | ASAP1-stimulated ARF1 GTP hydrolysis, GDP FP detection | 0.19% of 360,000 active | Arf-GAP with SH3 domain, ANK repeat and PH domain-containing protein 1 (Homo sapiens), … | inhibition, % at 16.5 µM | AID 624377, 2012; in the data active means inhibition above about 25%;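 further: 0% = vehicle with enzyme and substrate and 100% = no enzyme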
# ARFGAP1 inhibitor: inhibitors of rat ARFGAP1 GAP activity, primary screen, biochemical, fluorescence polarization, GDP tracer; 0.26% of 360,000 active; ADP-ribosylation factor GTPase-activating protein 1 (Rattus norvegicus), Q62848; Arfgap1-stimulated ARF1 GTP hydrolysis, GDP FP detection; inhibition, % at 16.5 µM;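 active means inhibition above a per-plate limit, mean inhibition of low control wells plus 3 SD, cut at about 25% in these data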;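 further: 0% = DMSO wells with enzyme and 100% = wells lacking Arfgap1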
#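 Material: rat Arfgap1 GAP domain (His6, aa 1-136), purified enzyme. Also added: human ARF1(Δ1-17)-GTP substrate. Compound dosing: 16.5 µM single point, 1.26% DMSO. Timing: enzyme reaction 120 min at 25 °C after 20 min preincubation. Signal: GDP detection by fluorescence polarization. Read-out basis: percent inhibition of GAP-stimulated GDP formation, scaled between DMSO and no-Arfgap1 medians.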
# PAFAH1B2 inh: PAFAH1B2 enzyme inhibitors, primary screen, biochemical, fluorescence polarization, human; Platelet-activating factor acetylhydrolase IB subunit alpha2 (Homo sapiens), P68402; recombinant PAFAH1B2, FP-rhodamine activity probe; inhibition, % at 3.39 µM; 1.2% of 340,000 active;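 active means inhibition above the mean of all tested compounds plus 3 SD, cut at about 24% in these data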;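 further: 0% = enzyme with DMSO and 100% = wells lacking PAFAH1B2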
# PAFAH2 inh: PAFAH2 enzyme inhibitors, primary screen, biochemical, fluorescence polarization, human. Platelet-activating factor acetylhydrolase 2, cytoplasmic (Homo sapiens), Q99487. recombinant PAFAH2, FP-rhodamine activity probe. inhibition, % at 3.39 µM. 0.99% of 340,000 active. AID 492956, 2010;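 active means inhibition above the mean over all tested compounds plus 3 SD, cut at about 30% in these data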;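 further: inhibitors block probe labeling of enzyme so polarization drops; 0% = enzyme with DMSO and 100% = wells lacking PAFAH2 protein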
# pPAFAH inh: pPAFAH enzyme inhibitors, primary screen, biochemical, fluorescence polarization, human. recombinant pPAFAH, FP-rhodamine probe fluorescence polarization. Platelet-activating factor acetylhydrolase (Homo sapiens), Q13093. inhibition, % at 3.39 µM. AID 463082, 2010. 1.5% of 330,000 active;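 active means inhibition above the mean inhibition across the screen plus 3 SD, cut at about 25% in these data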;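 further: inhibitors block binding of the rhodamine activity-based probe so polarization drops; 0% = enzyme with DMSO and 100% = wells lacking pPAFAH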
# Target sequence (Q13093 whole entry, looked up): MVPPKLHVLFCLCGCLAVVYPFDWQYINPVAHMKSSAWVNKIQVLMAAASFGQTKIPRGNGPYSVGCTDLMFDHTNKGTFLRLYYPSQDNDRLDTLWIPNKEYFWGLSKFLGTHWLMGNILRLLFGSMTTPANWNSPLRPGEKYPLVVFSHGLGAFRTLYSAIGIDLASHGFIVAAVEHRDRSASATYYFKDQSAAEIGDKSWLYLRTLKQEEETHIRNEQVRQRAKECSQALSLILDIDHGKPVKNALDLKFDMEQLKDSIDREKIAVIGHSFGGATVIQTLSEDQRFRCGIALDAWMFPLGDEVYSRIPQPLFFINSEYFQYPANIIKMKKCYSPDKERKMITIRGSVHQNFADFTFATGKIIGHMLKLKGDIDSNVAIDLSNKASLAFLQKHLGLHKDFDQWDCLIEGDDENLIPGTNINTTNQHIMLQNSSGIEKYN
# * = called active by the depositor; . = not tested or not shown.
SMILES,PAFAH1B3 FP inh,ASAP1 GAP inh,ARFGAP1 inhibitor,PAFAH1B2 inh,PAFAH2 inh,pPAFAH inh
COCCNC(=O)CSc1cc(-c2ccccc2)c2ccc(OC)cc2n1,5.9,-4.8,0.7,0.6,1.4,29.6*
COc1ccc2[nH]c3c(c2c1)CCN1C(=O)C(CC(=O)NC/C=C(\C)CCC=C(C)C)C[C@H](C(=O)N(C(C)C)C(C)C)[C@@]31C (stereo partly drawn),6.8,-11.3,-2.2,4.5,6.6,25.5*
C[C@@H]1ON(C)[C@H]2C[C@H]3c4cc(Br)ccc4CCN3C[C@@H]12,.,-0.6,-7.7,.,.,.
Cc1c(C(=O)NNC(=S)Nc2ccc(S(N)(=O)=O)cc2)oc2ccccc12,14.3,5.3,1.2,9.1,1.8,28.2*
O=C1CCCN1c1ccc(S(=O)(=O)NCCOc2ccccc2)cc1,-3.7,-6.8,-3.2,2.6,-1.2,1.6
COc1ccc2c(c1)C(=NNc1ccc(C(=O)O)cc1)c1cc(OC)ccc1-2,27.0*,-0.3,-2.4,11.1,21.0,31.3*
CC(C)(C)OC(=O)N1CCC2CCN(S(C)(=O)=O)CC21 (stereo not drawn),.,5.4,6.5,.,.,.
O=C(NCc1ccc(F)cc1)c1cccnc1C(=O)O,6.1,6.9,4.2,1.8,-3.7,1.6
O=C(Nc1nc2ccccc2s1)c1cc(-c2ccco2)nc2ccccc12,-5.0,5.6,15.0,-3.7,-6.6,2.2
CCOc1ccc(-n2c(SCC(=O)NCc3ccco3)nc3c(c2=O)SCC3)cc1,-2.4,9.0,20.2,3.5,2.8,0.4
Nc1nn2c(-c3ccccc3)cc(=O)[nH]c2c1N=Nc1ccc(O)cc1,16.2,11.5,-3.4,13.9,29.1,27.4*
COc1cccc(=O)c2c(C)n(-c3cc(C)cc(C)c3)c(C)c12,-0.4,2.4,13.9,7.2,58.8*,23.5
CC1(C)Cc2c(C#N)c(N3CCN(C(=O)c4ccco4)CC3)nc(-c3ccco3)c2CS1,1.7,6.5,-6.7,-3.0,17.0,31.9*
CC(C)(C)n1nc(C2CC2)c(Br)c1NC(=O)c1ccccc1Cl,.,2.6,3.8,.,.,.
O=C(COC(=O)c1nc(Cl)ccc1Cl)Nc1ncc(Cl)cc1Cl,51.0*,-3.5,14.0,60.6*,52.3*,4.2
CC(N)C(=O)NC(C(=O)N1CCCC1C(=O)NC(c1ccccc1)c1ccccc1)C(C)C (stereo not drawn),-0.7,-5.9,-6.9,5.1,-1.2,0.8
CN(C)S(=O)(=O)c1ccc(C(=O)NNc2nc(-c3ccccc3)c3cc(Br)ccc3n2)cc1,3.8,0.3,-4.5,2.6,-2.4,30.4*
Cc1ccc(NS(=O)(=O)c2ccc(C(=O)NCc3ccncc3)cc2)cc1,2.1,-0.3,-1.2,6.9,3.6,26.4*
CC1CCCN(S(=O)(=O)c2cccc(C(=O)OCC(=O)N(C)Cc3c(F)cccc3Cl)c2)C1 (stereo not drawn),1.7,-2.5,11.9,1.1,9.4,-2.2
COc1ccc(N2C[C@@]3(O)CC[C@@H](O)[C@@H](OC)[C@@H]3[C@@](C)(O)[C@@H]2CC=C(C)C)cc1,.,1.3,1.3,.,.,.
COc1ccc(C2=NS(=O)(=O)N(C)C(C(=O)Nc3ccc(OC)c(OC)c3)=C2)cc1,-4.1,13.7,20.4,3.4,4.3,4.7
COc1cc(CN2CCNC(=O)C2CC(=O)N(C)CCCN2CCOCC2)cc(OC)c1 (stereo not drawn),6.3,7.3,-0.4,1.9,-1.2,2.8
CCOc1ccc(OCCC(=O)OCC(=O)NCc2ccccc2)cc1,-3.0,-3.0,18.2,-1.2,-5.6,31.8*
CCOc1cc(CNC(C)(C)CO)cc(Br)c1OCc1ccc(Cl)cc1Cl,1.3,5.2,7.7,2.7,7.4,34.0*
O=C(C(=NNc1ccccc1)c1ccccc1)c1ccccc1,7.3,-12.4,-1.1,-0.9,9.7,.
Cc1ccc(C(=O)OCC(=O)Nc2nc(-c3ccccc3)cs2)cc1NC(=O)c1ccco1,-11.3,1.6,8.9,-3.1,-22.2,-15.0
CCn1cnc2cc(NCc3ccc(Cl)cc3)ccc21,3.0,-26.3,-1.4,32.4*,-3.2,-1.0
CO[C@H]1/C=C/O[C@@]2(C)Oc3c(C)c(O)c4c(O)c(c(C=NN5CCN(C)CC5)c(O)c4c3C2=O)NC(=O)/C(C)=C\C=C\[C@H](C)[C@H](O)[C@@H](C)[C@@H](O)[C@@H](C)[C@H](OC(C)=O)[C@@H]1C,11.1,11.8,0.3,7.6,2.7,18.4
